Measured values taken from ChEMBL document CHEMBL2203082, “Thiorhodamines containing amide and thioamide functionality as inhibitors of the ATP-binding cassette drug transporter P-glycoprotein (ABCB1)” (Bioorg Med Chem, 2012).

Legend:
[1] = n-Octanol-water partition coefficient, log P of the compound at pH 7.4 by shake flask method; format: physicochemical
P-gp (MDR1, ABCB1) [2] = target: T1, P-gp (MDR1, ABCB1) (Homo sapiens, UniProt P08183); assay: Inhibition of MDR1 transfected in MDCK2 cells assessed as increase in calcein AM uptake at 5*10^-6 M incubated for 30 mins prior to calcein AM influx measured after 20 mins by fluorimetric analysis relative to LSN 335984; format: cell-based, MDCK-II; settings: dog, MDCK2 cells transfected with MDR1, probe calcein AM
T1 sequence (P08183 whole entry): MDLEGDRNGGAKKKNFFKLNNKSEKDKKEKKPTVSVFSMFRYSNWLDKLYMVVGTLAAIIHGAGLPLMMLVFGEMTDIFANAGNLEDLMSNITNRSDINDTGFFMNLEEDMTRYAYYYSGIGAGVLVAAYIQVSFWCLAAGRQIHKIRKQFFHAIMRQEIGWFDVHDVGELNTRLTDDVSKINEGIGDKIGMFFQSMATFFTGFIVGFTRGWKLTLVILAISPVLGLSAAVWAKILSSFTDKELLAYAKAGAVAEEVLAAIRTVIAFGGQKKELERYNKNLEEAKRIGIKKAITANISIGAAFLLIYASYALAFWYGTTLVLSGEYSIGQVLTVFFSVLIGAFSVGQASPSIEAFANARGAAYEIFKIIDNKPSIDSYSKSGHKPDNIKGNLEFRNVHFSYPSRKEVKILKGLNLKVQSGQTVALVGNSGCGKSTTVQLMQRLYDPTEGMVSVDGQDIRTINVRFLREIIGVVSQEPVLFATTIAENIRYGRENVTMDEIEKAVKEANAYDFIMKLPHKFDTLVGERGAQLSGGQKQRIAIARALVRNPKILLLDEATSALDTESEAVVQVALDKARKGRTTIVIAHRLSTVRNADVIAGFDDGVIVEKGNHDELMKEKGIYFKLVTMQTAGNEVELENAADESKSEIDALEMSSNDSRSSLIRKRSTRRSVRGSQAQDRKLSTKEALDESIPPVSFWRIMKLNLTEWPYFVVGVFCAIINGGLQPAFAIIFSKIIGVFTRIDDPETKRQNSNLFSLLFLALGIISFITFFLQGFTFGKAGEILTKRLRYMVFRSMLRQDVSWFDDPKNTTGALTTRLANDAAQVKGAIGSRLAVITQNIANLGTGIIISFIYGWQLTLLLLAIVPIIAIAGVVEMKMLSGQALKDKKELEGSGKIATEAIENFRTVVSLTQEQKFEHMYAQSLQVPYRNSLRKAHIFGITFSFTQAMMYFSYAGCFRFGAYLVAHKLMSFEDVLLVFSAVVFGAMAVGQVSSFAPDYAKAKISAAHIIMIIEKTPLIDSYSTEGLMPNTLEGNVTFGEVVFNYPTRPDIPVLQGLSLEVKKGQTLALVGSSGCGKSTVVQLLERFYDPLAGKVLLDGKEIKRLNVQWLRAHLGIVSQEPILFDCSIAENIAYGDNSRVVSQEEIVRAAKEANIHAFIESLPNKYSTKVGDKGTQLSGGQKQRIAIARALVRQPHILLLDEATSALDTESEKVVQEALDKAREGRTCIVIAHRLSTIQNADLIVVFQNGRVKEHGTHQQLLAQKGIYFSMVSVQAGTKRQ
Method in brief: (§1)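 MDCKII-MDR1 cells (passage 16-42) seeded 40,000 cells/well, used day 4. Washed with DPBS plus 10−2 M Hepes pH 7.4, then incubated 30 min at 37 °C with compound in this buffer with 4.3 mg mL−1 BSA. Compound solution then replaced with one also holding 0.5 μg mL−1 calcein AM, 20 min more.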

[3] = target: T2, ATP-dependent translocase ABCB1 (Homo sapiens, UniProt P08183); assay: Inhibition of MDR1 transfected in MDCK2 cells assessed as increase in calcein AM uptake incubated for 30 mins prior to calcein AM influx measured after 20 mins by fluorimetric analysis; format: cell-based, MDCK-II
T2 sequence (P08183 whole entry): as above

[4] = Permeability from apical to basal side of MDCK2 cells expressing MDR1 at 5 uM after 1 hr by LC-MS/MS analysis; format: ADME, cell-based, Canis lupus familiaris, MDCK-II; settings: dog, MDCK-MDR1; read-out: permeability
Method in brief: (§2)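 MDCKII-MDR1 cells on Transwell polycarbonate filters (50,000 cells cm−2), used day 6. 5 μM compound added to donor chamber (AB or BA). Donor and receiver sampled after 1 h at 37 °C with nutation. Cell-associated fraction taken by methanol extraction of monolayer after AB flux. Quantified by LC-MS/MS. ±SD.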

[5] = Permeability from apical to basal side of MDCK2 cells expressing MDR1 assessed as fraction of mass extracted by methanol wash at 5 uM after 1 hr by LC-MS/MS analysis in presence of LSN 335984; format: ADME, cell-based, Canis lupus familiaris; settings: dog, mdck-ii; method in brief: as §2
[6] = Permeability from apical to basal side of MDCK2 cells expressing MDR1 assessed as fraction of mass extracted by methanol wash at 5 uM after 1 hr by LC-MS/MS analysis; format: ADME, cell-based, Canis lupus familiaris; settings: dog, mdck-ii; method in brief: as §2
P-gp (MDR1, ABCB1) [7] = target: T1, P-gp (MDR1, ABCB1); assay: Inhibition of MDR1 transfected in MDCK2 cells assessed as increase in calcein AM uptake at 2.5*10^-5 M incubated for 30 mins prior to calcein AM influx measured after 20 mins by fluorimetric analysis relative to LSN 335984; format: cell-based, MDCK-II; settings: dog, MDCK2 cells transfected with MDR1, probe calcein AM; method in brief: as §1
[8] = Ratio of permeability from apical to basal side of MDCK2 cells expressing MDR1 assessed as fraction of mass extracted by methanol wash at 5 uM in presence of LSN 335984 to permeability from apical to basal side of MDCK2 cells expressing MDR1 assessed as fraction of mass extracted by methanol wash at 5 uM in absence of LSN 335984; format: ADME, cell-based, Canis lupus familiaris; settings: dog, mdck-ii; method in brief: as §2
[9] = target: P-gp (ABCB1) ATPase activity (Homo sapiens, UniProt P08183); assay: Binding affinity to human His10-tagged P-gp expressed in BHK cells assessed as induction of ATPase activity measured as inorganic phosphate release by spectrophotometric analysis relative to control; format: cell-based; settings: read-out: FC
Sequence of P-gp (ABCB1) ATPase activity (P08183 whole entry): as above

[10] = Permeability from basal to apical side of MDCK2 cells expressing MDR1 at 5 uM after 1 hr by LC-MS/MS analysis; format: ADME, cell-based, Canis lupus familiaris, MDCK-II; settings: dog, MDCK-MDR1; read-out: permeability; method in brief: as §2
[11] = Ratio of permeability from basal to apical side of MDCK2 cells expressing MDR1 in absence of LSN 335984 to permeability from basal to apical side of MDCK2 cells expressing MDR1 in presence of LSN 335984; format: ADME, cell-based, Canis lupus familiaris; settings: dog, mdck-ii; method in brief: as §2
[12] = target: T2, ATP-dependent translocase ABCB1; assay: Inhibition of MDR1 transfected in MDCK2 cells assessed as inhibition of [3H]vinblastine efflux incubated for 30 mins prior to [3H]vinblastine addition by scintillation counting; format: cell-based, MDCK-II
Method in brief: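 Transwell MDCKII-MDR1 monolayers on day 6, rinsed 10 min in DPBSH at 37 °C. Conditioned with compound at 1 × 10−10 to 1 × 10−5 M in BSA/DPBSH. [3H]-vinblastine added to the basolateral side. Apical buffer replaced every 10 min, and apical [3H] counted by scintillation. IC50 calculated from the curve.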

[13] = target: T2, ATP-dependent translocase ABCB1; assay: Inhibition of human His10-tagged P-gp ATPase activity expressed in BHK cells assessed as verapamil-induced inorganic phosphate release incubated for 15 mins prior to verapamil addition by spectrophotometric analysis; format: cell-based
Method in brief: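 P-gp-His10 stably expressed in BHK cells, Ni-chelate purified and mixed 1:1 with 10 mg/ml sheep brain phosphatidylethanolamine. Pre-incubated with compound 15 min at 20 °C. […] Released inorganic phosphate measured.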

CCN(CC)C(=S)c1ccc(-c2c3ccc(=[N+](C)C)cc-3sc3cc(N(C)C)ccc23)s1.F[P-](F)(F)(F)(F)F
logD [1]: 1.2
inhibition at 20 min, 5 µM (P-gp (MDR1, ABCB1) [2]): 0%
IC50 [3]: 14 µM
Papp A→B at 1 h, 5 µM [4]: ≤ 0.1 ×10⁻⁶ cm/s
permeability [5]: 56%
permeability [6]: 11%
inhibition at 20 min, 25 µM (P-gp (MDR1, ABCB1) [7]): 3%
Ratio [8]: 5.1
fold induction [9]: 12.1
Papp B→A at 1 h, 5 µM [10]: 21 ×10⁻⁶ cm/s
Ratio [11]: 41

CN(C)c1ccc2c(-c3ccc(C(=O)N4CCCCC4)s3)c3ccc(=[N+](C)C)cc-3sc2c1
logD [1]: 1.5

CCN(CC)C(=O)c1ccc(-c2c3ccc(=[N+](C)C)cc-3sc3c4c5c(cc23)CCCN5CCC4)s1.F[P-](F)(F)(F)(F)F
logD [1]: 1.9
inhibition at 20 min, 5 µM (P-gp (MDR1, ABCB1) [2]): 0%
IC50 [3]: 10 µM
Papp A→B at 1 h, 5 µM [4]: ≤ 0.1 ×10⁻⁶ cm/s
permeability [5]: 28%
permeability [6]: 5.8%
inhibition at 20 min, 25 µM (P-gp (MDR1, ABCB1) [7]): 41%
Ratio [8]: 4.8
fold induction [9]: 5.6
Papp B→A at 1 h, 5 µM [10]: 21 ×10⁻⁶ cm/s
Ratio [11]: 12

CCN(CC)C(=S)c1ccc(-c2c3ccc(=[N+](C)C)cc-3sc3c4c5c(cc23)CCCN5CCC4)s1.F[P-](F)(F)(F)(F)F
logD [1]: 1.7
inhibition at 20 min, 5 µM (P-gp (MDR1, ABCB1) [2]): 0%
IC50 [3]: 9.6 µM
Papp A→B at 1 h, 5 µM [4]: ≤ 0.1 ×10⁻⁶ cm/s
permeability [5]: 45%
permeability [6]: 25%
inhibition at 20 min, 25 µM (P-gp (MDR1, ABCB1) [7]): 41%
Ratio [8]: 1.8
fold induction [9]: 4.6
Papp B→A at 1 h, 5 µM [10]: 6.5 ×10⁻⁶ cm/s
Ratio [11]: 24

C[N+](C)=c1ccc2c(-c3ccc(C(=O)N4CCCCC4)s3)c3cc4c5c(c3sc-2c1)CCCN5CCC4.F[P-](F)(F)(F)(F)F
logD [1]: 1.4
inhibition at 20 min, 5 µM (P-gp (MDR1, ABCB1) [2]): 0%
IC50 [3]: 56 µM
Papp A→B at 1 h, 5 µM [4]: ≤ 0.1 ×10⁻⁶ cm/s
permeability [5]: 42%
permeability [6]: 6.9%
inhibition at 20 min, 25 µM (P-gp (MDR1, ABCB1) [7]): 41%
Ratio [8]: 6.1
fold induction [9]: 4.1
Papp B→A at 1 h, 5 µM [10]: 22 ×10⁻⁶ cm/s
Ratio [11]: 27

CCN(CC)C(=O)c1ccc(-c2c3ccc(=[N+](C)C)cc-3sc3cc4c(cc23)C(C)(C)CCN4C)s1.F[P-](F)(F)(F)(F)F
logD [1]: 1.4
inhibition at 20 min, 5 µM (P-gp (MDR1, ABCB1) [2]): 0%
IC50 [3]: 7.1 µM
IC50 [12]: 8 µM
Papp A→B at 1 h, 5 µM [4]: ≤ 0.1 ×10⁻⁶ cm/s
permeability [5]: 33%
permeability [6]: 10%
inhibition at 20 min, 25 µM (P-gp (MDR1, ABCB1) [7]): 64%
Ratio [8]: 3.3
fold induction [9]: 4.7
Papp B→A at 1 h, 5 µM [10]: 37 ×10⁻⁶ cm/s
Ratio [11]: 14

CCN(CC)C(=S)c1ccc(-c2c3ccc(=[N+](C)C)cc-3sc3cc4c(cc23)C(C)(C)CCN4C)s1.F[P-](F)(F)(F)(F)F
logD [1]: 2.7
inhibition at 20 min, 5 µM (P-gp (MDR1, ABCB1) [2]): 0%
IC50 [3]: 8.8 µM
IC50 [12]: 8.7 µM
Papp A→B at 1 h, 5 µM [4]: ≤ 0.1 ×10⁻⁶ cm/s
permeability [5]: 64%
permeability [6]: 52%
inhibition at 20 min, 25 µM (P-gp (MDR1, ABCB1) [7]): 64%
Ratio [8]: 1.2
fold induction [9]: 4.3
Papp B→A at 1 h, 5 µM [10]: 6.9 ×10⁻⁶ cm/s
Ratio [11]: 69

CN1CCC(C)(C)c2cc3c(-c4ccc(C(=O)N5CCCCC5)s4)c4ccc(=[N+](C)C)cc-4sc3cc21.F[P-](F)(F)(F)(F)F
logD [1]: 1.7
inhibition at 20 min, 5 µM (P-gp (MDR1, ABCB1) [2]): 0%
IC50 [3]: 13 µM
IC50 [13]: 1.1 µM
IC50 [12]: 5.6 µM
Papp A→B at 1 h, 5 µM [4]: ≤ 0.1 ×10⁻⁶ cm/s
permeability [5]: 45%
permeability [6]: 8.6%
inhibition at 20 min, 25 µM (P-gp (MDR1, ABCB1) [7]): 64%
Ratio [8]: 5.2
fold induction [9]: < 2
Papp B→A at 1 h, 5 µM [10]: 23 ×10⁻⁶ cm/s
Ratio [11]: 31

CN1CCC(C)(C)c2cc3c(-c4ccc(C(=S)N5CCCCC5)s4)c4ccc(=[N+](C)C)cc-4sc3cc21.F[P-](F)(F)(F)(F)F
logD [1]: 2.6
inhibition at 20 min, 5 µM (P-gp (MDR1, ABCB1) [2]): 0%
IC50 [3]: 9.3 µM
IC50 [13]: 1.7 µM
IC50 [12]: 8.9 µM
Papp A→B at 1 h, 5 µM [4]: ≤ 0.1 ×10⁻⁶ cm/s
permeability [5]: 62%
permeability [6]: 34%
inhibition at 20 min, 25 µM (P-gp (MDR1, ABCB1) [7]): 64%
Ratio [8]: 1.8
fold induction [9]: < 2
Papp B→A at 1 h, 5 µM [10]: 3.4 ×10⁻⁶ cm/s
Ratio [11]: 170

C[N+](C)=c1ccc2c(-c3ccc(C(=S)N4CCCCC4)s3)c3cc4c5c(c3sc-2c1)CCCN5CCC4.F[P-](F)(F)(F)(F)F
inhibition at 20 min, 5 µM (P-gp (MDR1, ABCB1) [2]): 0%
Papp A→B at 1 h, 5 µM [4]: ≤ 0.1 ×10⁻⁶ cm/s
permeability [5]: 64%
permeability [6]: 31%
inhibition at 20 min, 25 µM (P-gp (MDR1, ABCB1) [7]): 41%
Papp B→A at 1 h, 5 µM [10]: 8.3 ×10⁻⁶ cm/s

CCN(CC)C(=O)c1ccc(-c2c3ccc(=[N+](C)C)cc-3sc3cc(N(C)C)ccc23)s1
logD [1]: 1.2
